# A selection: hits, their analogues and other compounds. The true share with any hit is near 2.5%.
# PG9 binder = PG9 antibody binding by small molecule. inhibition, % at 6.7 µM. AID 624416. TR-FRET gp120-PG9 antibody binding. 360,000 tested, 0.43% active; in the data active means inhibition above about 8.5%
# Rev-erbA mod = Rev-erb alpha (human) modulation; P20393; Rev-erbα–FITC-DNA binding, fluorescence polarization, 90 min; activity, % at 10 µM; 370,000 tested, 0.79% active; AID 1259318;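 active means activity above about 14%, limit read from the data; passing the limit was not always enough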;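 further: 0% = DMSO wells with 35 nM protein and 100% = DMSO wells with 750 nM protein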
# MC4R antagonist = blocks human MC4R cAMP signaling; P32245; MC4R-expressing cells, MTII-stimulated cAMP, LANCE TR-FRET; inhibition, % at 6.5 µM; 360,000 tested, 0.48% active; AID 540295;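 active means inhibition above its plate's cutoff, the mean of tested wells on that plate plus 3 SD, cut at about 29% in these data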;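 further: 0% = Melanotan II alone and 100% = Melanotan II plus saturating MCL0020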
#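 material = U2OS cells stably expressing human melanocortin 4 receptor (MC4R) | also added = Melanotan II challenge | dosing = single nominal compound dose of 6.5 µM | detection = TR-FRET with Eu-cAMP and labeled anti-cAMP, 671 nm | replication = singlicate | timing = compound 30 min, challenge 1 h, detection 1 h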
# MC4R ag barr = activates human MC4R beta-arrestin recruitment; U2OS MC4R beta-arrestin complementation, luminescence; percent of melanotan II response, DMSO zero; activation, % at 8.9 µM; 360,000 tested, 0.98% active;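 active means activation above a per-plate cutoff, the mean activation of sample wells on that plate plus 3 SD, cut at about 8% in these data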
# NTR1 ag = agonists of human neurotensin receptor NTR1 | activation, % at 20 µM | AID 493036 | NTR1-U2OS beta-arrestin-GFP spot imaging, agonist mode | 330,000 tested, 0.17% active;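 active means activation at or above 40% of the spot to cytoplasm intensity ratio, with at least 20 cells analyzed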;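 further: 0% = DMSO without peptide and 100% = 100 nM NTR1 peptide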
# Target sequence (P30989 whole entry, looked up): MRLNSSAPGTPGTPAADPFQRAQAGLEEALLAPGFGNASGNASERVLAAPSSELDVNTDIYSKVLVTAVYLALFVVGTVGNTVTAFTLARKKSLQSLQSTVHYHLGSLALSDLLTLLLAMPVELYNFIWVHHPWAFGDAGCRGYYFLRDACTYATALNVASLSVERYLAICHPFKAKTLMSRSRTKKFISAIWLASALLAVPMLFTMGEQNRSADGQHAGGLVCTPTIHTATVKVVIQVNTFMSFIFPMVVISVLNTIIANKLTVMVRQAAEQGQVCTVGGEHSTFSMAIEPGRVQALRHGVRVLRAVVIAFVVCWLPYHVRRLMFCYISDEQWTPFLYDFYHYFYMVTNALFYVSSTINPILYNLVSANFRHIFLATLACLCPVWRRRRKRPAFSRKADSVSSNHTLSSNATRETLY
# cAMP nonselect = U2OS forskolin cAMP inhibition counter-screen | shares compounds with MC4R antagonist | parental U2OS, LANCE TR-FRET | inhibition, % at 6.5 µM | 1,600 tested, 26% active | AID 602193;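 active means mean inhibition over triplicates above the low-control well mean plus 3 SD, set per campaign, cut at about 13% in these data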;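 further: signal is single emission at 671 nm which falls as cellular cAMP rises; 0% = forskolin-stimulated wells and 100% = buffer without forskolin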
# MC4R cAMP antag = human MC4R cAMP antagonism confirmation | inhibition, % at 6.5 µM | AID 602195 | shares compounds with MC4R antagonist | 1,600 tested, 27% active | MC4R-expressing cells, MTII-stimulated cAMP, TR-FRET; in the data active means inhibition above about 29%;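 further: 0% = agonist stimulated wells alone and 100% = agonist stimulated wells plus saturating reference antagonist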
# MC4R barr ag = human MC4R beta-arrestin agonism confirmation | shares compounds with MC4R ag barr | U2OS MC4R beta-arrestin recruitment, luminescence; scaled DMSO 0%, Melanotan II 100% | 2,400 tested, 31% active | activation, % at 8.9 µM;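 active means mean activation across replicates above the hit cutoff set in the earlier primary screen, cut at about 8% in these data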
# MOR DOR agonist = activates mu-delta opioid heterodimer, MC4R agonist counter-screen. shares compounds with MC4R ag barr. U2OS PathHunter beta-arrestin, beta-gal luminescence; percent of deltorphin B response, DMSO zero. activation, % at 9.2 µM. 2,400 tested, 5.8% active. AID 602194;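 active means mean activation across replicates exceeds the hit threshold derived in the earlier primary screen, cut at about 18% in these data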;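 further: 100% = deltorphin B at 0.9 µM final and 0% = DMSO alone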
# PG9 bind confirm = confirmation of small molecules binding HIV-1 gp120 antibody PG9; 1,500 tested, 90% active; shares compounds with PG9 binder; TR-FRET PG9 antibody binding, biochemical; inhibition, % at 6.7 µM; AID 651571; in the data active means inhibition above about 9%
# PGV04 Ab binding = binds control antibody PGV04 in PG9 binder counter-screen | TR-FRET PGV04 antibody-gp120 binding, biochemical | inhibition, % at 6.7 µM | shares compounds with PG9 binder | 1,500 tested, 95% active | AID 651604; in the data active means inhibition above about 9.5%
# PG9 binder DR = PG9 antibody binding, dose response; shares compounds with PG9 binder; TR-FRET PG9 antibody-gp120 binding inhibition; IC50, µM; 95 tested, under 10 active; AID 651848; in the data active means IC50 below about 10 µM
# PGV04 DR counter = PGV04 binding, dose response counter-screen; IC50, µM; TR-FRET binding to control antibody PGV04; 95 tested, 20% active; AID 651937; shares compounds with PG9 binder
# PG126 binding DR = binds control antibody PG126 in PG9 counter-screen; shares compounds with PG9 binder; AID 651939; IC50, µM; TR-FRET binding to antibody PG126, counterscreen; 95 tested, 20% active
# * marks the source's active call; other numbers are inactive results; i = inactive; nt = no result shown. Unless noted, no stated cut-off is given here; in the data, active means IC50 below about 9 µM; inactive means the rest.
SMILES,PG9 binder,Rev-erbA mod,MC4R antagonist,MC4R ag barr,NTR1 ag,cAMP nonselect,MC4R cAMP antag,PG9 bind confirm,PGV04 Ab binding,others
Cc1cc(NC(=O)CSc2nc(-c3ccccc3)c(C#N)c(=O)[nH]2)no1,18*,3,35*,2,-1,26*,50*,28*,35*,
O=C(c1ccc(F)cc1F)N(Cc1ccccn1)CC1CCCO1 (stereo unspecified),nt,-3,nt,nt,nt,nt,nt,nt,nt,
C=C1CCc2c([nH]c3ccc(OCC(C)C)cc23)C1=O,-2,-2,45*,14*,39,12,32*,nt,nt,MC4R barr ag=13*;MOR DOR agonist=12
Nc1ccn([C@@H]2O[C@H](C(=O)N[C@H](Cc3ccccc3)C(=O)NCC(F)(F)F)[C@@H](O)[C@H]2O)c(=O)n1,-1,-6,nt,nt,nt,nt,nt,nt,nt,
N#Cc1c(NC(=O)c2ccccc2)sc2c1CCC2,-1,-6,-14,-1,2,nt,nt,nt,nt,
O=C(OC12CCCN(C1)/C(=C/c1ccc(Cl)cc1)C2)c1cccc(F)c1 (stereo unspecified),nt,8,nt,nt,nt,nt,nt,nt,nt,
CCN(CC)C(=O)CC[C@@H]1CC[C@]2(CCCN(C(=O)c3cccnc3)C2)O1,nt,-3,nt,nt,nt,nt,nt,nt,nt,
O=c1oc2cc(O)c(Cl)cc2c2ccccc12,66*,-2,56*,-2,-1,41*,64*,62*,82*,
Cc1cccc(NC(=O)C2CCCN2S(=O)(=O)c2cccnc2)c1C (stereo unspecified),nt,-1,nt,nt,nt,nt,nt,nt,nt,
Cc1ccc2[nH]c3c(=S)nc[nH]c3c2c1,72*,-4,48*,-2,nt,13,11,44*,21*,PG9 binder DR=>67;PGV04 DR counter=i;PG126 binding DR=i
COc1cccc2cc(C(=O)C3=C(O)C(=O)N(c4cc(C)on4)C3c3cccs3)oc12 (stereo unspecified),4,1,2,-3,0,nt,nt,nt,nt,
C[C@@H]1COc2cc(F)ccc2S(=O)(=O)N1C,nt,10,nt,nt,nt,nt,nt,nt,nt,
O=C(c1cccs1)N1CC[C@H]2[C@H](CCCN2Cc2ccc(F)cc2)C1,nt,1,nt,nt,nt,nt,nt,nt,nt,
COC(=O)[C@]12C[C@H](CC(=O)NCc3cccc4ccccc34)C(=O)N(Cc3ccco3)C1=C[C@H](COCc1ccccc1)O[C@@H]2C,nt,3,nt,nt,nt,nt,nt,nt,nt,
CN(C)CCCN1C(=O)C(O)=C(C(=O)c2cc3ccccc3o2)C1c1ccccn1 (stereo unspecified),26*,3,33*,-1,nt,9,26,40*,51*,
CC(C)C1Cc2ccccc2-c2[nH]c(=S)[nH]c(=O)c21 (stereo unspecified),30*,5,36*,4,0,21*,48*,4,6,
CCCCCCCCCC[N+](C)(C)CC/C=C1/c2ccccc2Sc2ccc(Cl)cc21,nt,nt,41*,17*,29,9,40*,nt,nt,MC4R barr ag=18*;MOR DOR agonist=26*
COC(=O)c1cc2c(c3c4cc(F)ccc4n(S(=O)(=O)c4ccc(OC)cc4)c13)C(=O)N(Cc1ccccc1OC)C2,0,8,nt,nt,nt,nt,nt,nt,nt,
CCOC(=O)c1c(NC(=O)CSc2nc3cc(Cl)ccc3c(=O)n2Cc2ccco2)sc(C(=O)N(C)C)c1C,51*,-7,31*,1,3,-4,6,9.5*,23*,
Brc1ccc(-c2nn3c(-c4ccco4)nnc3s2)o1,16*,-12,45*,-3,-1,26*,39*,20*,37*,
COC(=O)c1c(-c2ccc(OC)cc2)c2c(c3c4cc(OC)ccc4n(S(=O)(=O)c4ccc(C)cc4)c13)C(=O)N(C)C2,1,8,nt,nt,nt,nt,nt,nt,nt,
CCCCCCCCCCC[N+](C)(C)CC/C=C1/c2ccccc2Sc2ccc(Cl)cc21,nt,nt,36*,21*,19,7,30*,nt,nt,MC4R barr ag=25*;MOR DOR agonist=19*
COCC#Cc1ccc(CC[C@H]2O[C@H]3CC[C@@H](CO)O[C@H]3C[C@H]2n2cc(C3CC3)nn2)cc1,nt,8,nt,nt,nt,nt,nt,nt,nt,
O=C1COc2ccc(C(=O)COC(=O)c3ncc(Cl)c(Cl)c3Cl)cc2N1,11*,1,29*,5,0,2,1,17*,27*,
CCOC(=O)c1ccc(N(CC(C)O)CC(C)O)cc1 (stereo unspecified),nt,-8,nt,nt,nt,nt,nt,nt,nt,
SMILES,PG9 binder,Rev-erbA mod,MC4R antagonist,MC4R ag barr,NTR1 ag,cAMP nonselect,MC4R cAMP antag,PG9 bind confirm,PGV04 Ab binding,others
O=C1CCC[C@H]2C[C@H](NCc3cccc(Cl)c3)CC[C@]23CCCN13,nt,-2,nt,nt,nt,nt,nt,nt,nt,
CCCn1c(=S)[nH]c2cc(C(=O)N3CCN(c4ccccc4)CC3)ccc2c1=O,0,4,0,-2,nt,nt,nt,nt,nt,
CC(=O)OC[C@]12CC[C@H]3[C@@](C)(CC[C@H]4C(C)(C)CCC[C@]34C)[C@@H]1CC(C1=CC(=O)OC1O)O2 (stereo partly specified),-1,-6,52*,91*,nt,6,35*,nt,nt,MC4R barr ag=26*;MOR DOR agonist=82*
CC(Sc1ccc2ccccc2n1)C(=O)O (stereo unspecified),50*,1,58*,3,-2,42*,77*,53*,59*,
Cc1cc(C)nc(NS(=O)(=O)c2ccc(NC(=O)CSc3nc(-c4ccccc4)c(C#N)c(=O)[nH]3)cc2)n1,36*,4,36*,-2,0,17*,26,44*,58*,
COC(=O)[C@]12C[C@H](CC(=O)N3CCCCC3)C(=O)N(Cc3ccc(Cl)cc3Cl)C1=C[C@H](C(C)C)O[C@@H]2C1CC1,nt,-4,nt,nt,nt,nt,nt,nt,nt,
